Measurements published in the EternaBench riboswitch data.

System: MS2 coat protein
Assay: apparent Kd, MS2 coat protein; higher = weaker binding; RNA-MaP array; theophylline 2 mM where present
Procedure, shortened: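 Stalled E. coli RNA polymerase transcribed the designs on Illumina sequencing-chip clusters. SNAP-549-labelled MS2 coat protein was titrated from 0.7 or 1.5 nM, doubling to 3 µM, without and then with constant ligand, in 100 mM Tris-HCl pH 7.5, 80 mM KCl, 4 mM MgCl2, BSA, DTT, yeast tRNA and Tween-20. Per-cluster binding curves were fitted to green signal normalised to red-channel RNA signal and control-cluster median Fmax. The apparent Kd is the median of the filtered fits.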

[1] = designed as: OFF switch for theophylline, no ligand
[2] = ligand present: theophylline, designed as: OFF switch for theophylline
[3] = designed as: ON switch for theophylline, no ligand
[4] = ligand present: theophylline, designed as: ON switch for theophylline

Sequence	apparent Kd [1]	apparent Kd [2]	apparent Kd [3]	apparent Kd [4]
UCCUCCUCCGCAAGGAGGAGGAGUUGCGAUACCAGCACGGCAACGUGCCCUUGGCAGCGCACAUGAGGAUCACCCAUGUCAUGUU	19.4 nM	24.3 nM	–	–
GAUGAACUAUGUGAUACCAGACAACAUGAGGAUCACCCAUGUGCGCGUCGUCCUCUGCCUGUCCCUUGGCAGCGUAUAGUUUAUC	60.3 nM	124 nM	–	–
CAACAAGUAACUGAUACCAGUGUACUGACAUGAGGAUCACCCAUGUUGGGUUUUGUUGUACACCCUUGGCAGCAGAAUCUUGUUG	60.7 nM	82.5 nM	–	–
ACACAUGAGGAUCACCCAUGUUCAAUAGAUACCAGUGAUACGGUGCACCCUUGGCAGCUGUUGCUGAGUGAUGGUUCCCUCGGAA	–	–	55.2 nM	77.7 nM
GAUGAACUAUUUGAUACCAGACUACAUGAGGAUCACCCAUGUGUGUUUAUACUUCUGUCAGUCCCUUGGCAGCAAAUAGUUUAUC	62.5 nM	106 nM	–	–
GCACUACAUGAGGAUCACCCAUGUGCAGAUACCAGAGGUGUAUGCCUCCCUUGGCAGCUGAGUAGGUCUGGAGGGCUAUUGGUUU	–	–	17.6 nM	23.5 nM
UUUACAUGAGGAUCACCCAUGUUCCAUGAUACCAGACAUGAAAAUGUCCCUUGGCAGCAUGAAUGAUUCAUAGGAUAAUUAUGGG	–	–	98.7 nM	52.9 nM
GGUAGCAGGACUGAUACCAGUCCAGCGAAUCAUACGACGCAACAUGAGGAUCACCCAUGUGACCCUUGGCAGCAGACUGCUACCG	–	–	24.7 nM	14.5 nM
UCGUGUAUAUCGGAUACCAGUGAGAAGGAUACAUGAGGAUCACCCAUGUGAGUUGAUGUACACCCUUGGCAGCUGUAUAUAUCUA	–	–	49.9 nM	26.2 nM
CGAUCUUUCGAAAGAAGGAUCUUGUCUGAUACCAGAGACGAAAGUCUCCCUUGGCAGCAGUGCCAACAUGAGGAUCACCCAUGUU	–	–	14.5 nM	14.8 nM
ACACAUGAGGAUCACCCAUGUGCAAUAGAUACCAGUGACGCGGUGCACCCUUGGCAGCUGUUGCUGAGUGAUGGUUCCCUCGGAA	36.6 nM	58.5 nM	–	–
AAGGGAGAAUCAGAUACCAGAGUAAGAUGGCAUGAUAAUUACAUGAGGAUCACCCAUGUACUCCCUUGGCAGCUGACAAUAUAUU	10.2 nM	12.2 nM	–	–
AGUAAUCUAAGAGAUACCAGACGGUAUAUAACAUGAGGAUCACCCAUGUUUUGGGUGUACGUCCCUUGGCAGCUCAAAAUGAUAA	–	–	230 nM	115 nM
UCAUAUUAGAUAGAUGUAAGGUAUCAUGAUACCAGUAGAUAAUUAUACCCUUGGCAGCAUAACAUGAGGAUCACCCAUGUACAUG	21.3 nM	20.9 nM	–	–
AUUUACAUGGUCAUAUAUAUAUCGUCAGAUACCAGACUAGAUAUAGUCCCUUGGCAGCUGUUACAUGAGGAUCACCCAUGUUAUA	129 nM	110 nM	–	–
AAUCUGUCGGGUGAUACCAGCCUCGGCGCAUCUCGCACCGAACAUGAGGAUCACCCAUGUGGCCCUUGGCAGCACAUGACAAAUC	–	–	371 nM	82.2 nM
GGUCUCUGGAGCGAUACCAGCUUGAUCGUACUGGCCUGGUACAUGAGGAUCACCCAUGUAAGCCCUUGGCAGCGCUCCAGAGACC	12.3 nM	28.1 nM	–	–
GAGCUGAUGUAGAGAUUAUAUAAAAGAGAUACCAGUACAGAAAUGUACCCUUGGCAGCUCAACUUUACAUGAGGAUCACCCAUGU	14.8 nM	17.5 nM	–	–
GCACCAGGUACGGAUACCAGCUGCCCGAGAUACAUGAGGAUCACCCAUGUGACCUGGUUUAGCCCUUGGCAGCUGUACCUGGUGC	–	–	13.6 nM	9.99 nM
UAUAACAUGAGGAUCACCCAUGUAAGUGAUACCAGAUAAAUAAUAGUCCCUUGGCAGCAUAUUGGGAAAAUGUAUAAUAUAUAUU	–	–	57.8 nM	57.4 nM

Sequence	apparent Kd [1]	apparent Kd [2]	apparent Kd [3]	apparent Kd [4]
AUAUGGCGAGAUGAUACCAGACACAUGAGGAUCACCCAUGUUGAUGGUAAGUCUGCAUAUGUCCCUUGGCAGCAUAGCGACAUAU	8.27 nM	20.8 nM	–	–
AGCAGUACAACAGAUACCAGACUUUUAAUGCCUCUAAUUACAUGAGGAUCACCCAUGUUUGUCCCUUGGCAGCUGUUGUACUGCA	136 nM	211 nM	–	–
GAUGAACUAUUUGAUACCAGACAACAUGAGGAUCACCCAUGUGCGCGUCGUCCUCUGCCUGUCCCUUGGCAGCAAAUAGUUUAUC	58.5 nM	97.1 nM	–	–
GGAAUAACGAUUGAUACCAGCAUGUUAACAUGAGGAUCACCCAUGUUAAGGAUAACAUAAUGCCCUUGGCAGCAACGGAAACCCG	–	–	21.3 nM	12.9 nM
AAACUGGGUGUAAAAUAAAUAAUCACUGAUACCAGACUAUUUUAUGUCCCUUGGCAGCAGAAACAUGAGGAUCACCCAUGUAAUA	20.3 nM	22.5 nM	–	–
GCACCAGGUACGGAUACCAGCUGCCAGCGUUACAUGAGGAUCACCCAUGUGAUCUGAAGUAGCCCUUGGCAGCUGUACCUGGUGC	–	–	21.2 nM	95.9 nM
CGGUUUGUGAUGGAUACCAGCAGUGUGGCUGUUUAUCCUGACAUGAGGAUCACCCAUGUGUGCCCUUGGCAGCUGUUGUGGGCUG	76.5 nM	130 nM	–	–
ACUUCAUGAGGUGAUACCAGCCAAUGACAUGAGGACAUGAGGAUCACCCAUGUUUAUGUAGGCCCUUGGCAGCACUGUAACAUGA	–	–	20.6 nM	25.9 nM
AGCCCUGUACUAGAUACCAGCUACAUGAGGAUCACCCAUGUGCGUCAAGACUGACUGUGUAGCCCUUGGCAGCUACUCGCAUGUA	15.7 nM	25.5 nM	–	–
UACAUGAGGAUCACCCAUGUAUAGAGGGAUACCAGUGUCAGUGAGCACCCUUGGCAGCCCGCGAACAAUGGGUGCGCUAUAUAGU	26.3 nM	62.2 nM	–	–
AGUGUUAUAACUGAUACCAGACUCUCAUGUUUACAUGAGGAUCACCCAUGUUAUUUCUUUGUCCCUUGGCAGCAGAAUUAACACA	–	–	208 nM	38.2 nM
AAUAACAUGAGGAUCACCCAUGUAAAAGAUACCAGGGUGAUGAUCCUCCCUUGGCAGCUUACAGCUGAUCAAUAAGAUCGGCUGA	–	–	–	257 nM
UAACAUGAGGAUCACCCAUGUAUAGUCGAUACCAGCUCAAGGAAGAGCCCUUGGCAGCGACACUGCCAAGCAUGGGUCAUGGCAG	–	–	21.1 nM	33.4 nM
UCUUGGUCCGCAAGGACCUUGAGUUGCGAUACCAGCACGGUAACGUGCCCUUGGCAGCGCACAUGAGGAUCACCCAUGUGGUGUU	261 nM	236 nM	–	–
UUUACAUGAGGAUCACCCAUGUGCCAUGAUACCAGACAUGAAAAUGUCCCUUGGCAGCAUGAAGGUACCUCAUCGGGAAACCGAA	–	–	134 nM	247 nM
AUACAUGAGGAUCACCCAUGUAUAGUCGAUACCAGCUCAAGGAAGAGCCCUUGGCAGCGACACUGGUAUCCAUGGGUGAUACCAG	–	–	22.3 nM	31.5 nM
ACGACGCAUAGUGAUACCAGUAGAACAUGAGGAUCACCCAUGUCUGUGGCGCACCACCUCUGCCCUUGGCAGCACUAUGCGUCAG	–	–	13.4 nM	12.8 nM
AACAUACAUGAGGAUCACCCAUGUCACGAUACCAGAUACAUGAGGAUCCCUUGGCAGCGUCAUGAGGAUCACCCAUGUUGUACAU	16.5 nM	58.3 nM	–	–
ACAUGAGGAUCACCCAUGUAAUGGCACGAUACCAGCUGAUCCCGUGGCCCUUGGCAGCGUCCGGUGUGGUCCGCCGGGUUGGACG	–	–	23.1 nM	35 nM
CGAUGAUGAAGGGAUACCAGAAAUGGUAUUCCUUUAUUUCUUACAUGAGGAUCACCCAUGUUCCCUUGGCAGCUUUUUAUCAUCG	75.7 nM	117 nM	–	–
